In ChEMBL document CHEMBL1137079, “Synthesis and structure-activity relationships of 3-aminobenzophenones as antimitotic agents” (J Med Chem, 2004):

Columns and labels:
Tubulin = Tubulin (Bos taurus, UniProt Q6B856+Q862L2+Q862F3); assay: Inhibitory concentration required against MAP-rich tubulin polymerization; assay type: functional
HT-29 = assay: In vitro cytotoxic activity against human HT-29 cell line of colorectal carcinoma; assay type: functional, cell-based
How it was run: (§1)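 Cells kept in RPMI-1640 with 5% fetal bovine serum; log-phase cells seeded at 5000 cells/mL/well, exposed to various drug concentrations for 72 h. Growth read by methylene blue dye assay; IC50 (50% growth inhibition versus control) derived graphically. Mean and SD of at least three independent experiments.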

KB [1] = assay: In vitro cytotoxic activity against human KB-VIN10 cell line overexpressing P-gp 170/MDR; assay type: functional, cell-based
How it was run: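 Vincristine-selected P-gp170/MDR-overexpressing KB line, maintained with 10 nM vincristine, then grown drug-free for 3 days before use. Log-phase cells seeded at 5000 cells/mL/well, exposed 72 h to various drug concentrations; methylene blue dye readout, IC50 (50% growth inhibition versus control) taken graphically. Mean and SD, at least three independent experiments.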

KB [2] = assay: In vitro cytotoxic activity against human KB cell line of epidermoid carcinoma; assay type: functional, cell-based; how it was run: as §1
TSGH = assay: In vitro cytotoxic activity against human TSGH cell line of stomach carcinoma; assay type: functional, cell-based; how it was run: as §1
[3] = target: Tubulin alpha chain (Sus scrofa) (UniProt P02550); assay: Ability to inhibit 3[H]Colchicine binding to colchicine-binding domain of tubulin; Strong inhibition
[4] = target: Tubulin alpha chain (Sus scrofa) (UniProt P02550); assay: Ability to inhibit 3[H]Colchicine binding to colchicine-binding domain of tubulin; effective inhibition
[5] = target: Tubulin alpha chain (Sus scrofa) (UniProt P02550); assay: Ability to inhibit 3[H]Colchicine binding to colchicine-binding domain of tubulin; Weak inhibition

Tubulin alpha chain (Sus scrofa), sequence (P02550 whole entry, looked up, the tested form may be a part): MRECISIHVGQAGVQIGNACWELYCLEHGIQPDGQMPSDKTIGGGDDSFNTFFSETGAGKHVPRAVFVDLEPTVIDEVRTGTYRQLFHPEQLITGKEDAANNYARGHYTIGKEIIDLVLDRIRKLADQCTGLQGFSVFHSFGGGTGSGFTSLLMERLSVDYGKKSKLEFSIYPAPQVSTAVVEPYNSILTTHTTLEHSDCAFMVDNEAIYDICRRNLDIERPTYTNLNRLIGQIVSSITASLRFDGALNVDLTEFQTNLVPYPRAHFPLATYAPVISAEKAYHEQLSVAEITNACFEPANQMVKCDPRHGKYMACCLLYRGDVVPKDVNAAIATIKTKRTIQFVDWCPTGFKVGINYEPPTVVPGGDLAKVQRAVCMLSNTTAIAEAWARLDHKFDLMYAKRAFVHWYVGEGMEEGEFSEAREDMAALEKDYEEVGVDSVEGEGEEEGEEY

Compound	IC50 (Tubulin) [nM]	IC50 (HT-29) [nM]	IC50 (KB [1]) [nM]	IC50 (KB [2]) [nM]	IC50 (TSGH) [nM]	inhibition [3]	inhibition [4]	inhibition [5]
COc1ccc(Cc2cc(OC)c(OC)c(OC)c2)cc1N	> 50000	> 10000	> 10000	> 10000	> 10000	–	–	–
CCCOc1ccc(C(=O)c2cc(OC)c(OC)c(OC)c2)cc1N	42000	9000	8600	3800	4800	–	–	–
CCOc1ccc(C(=O)c2cc(OC)c(OC)c(OC)c2)cc1N	700	45	40	59	42	–	–	–
COc1ccc(C(=O)c2cc(OC)c(OC)c(OC)c2)c(N)c1	400	42	24	32	26	Strong inhibition	–	–
COc1ccc(/C=C\c2cc(OC)c(OC)c(OC)c2)cc1N	–	7.9	7.5	8.2	7.7	–	–	–
COc1cc(N)cc(C(=O)c2cc(OC)c(OC)c(OC)c2)c1	2600	163	307	590	157	–	–	–
COc1ccc(/C=C\c2cc(OC)c(OC)c(OC)c2)cc1O [COMBRETASTATIN A4]	–	260	2.4	2.1	45	–	–	–
COc1cc(C(=O)c2cc(N)ccc2Cl)cc(OC)c1OC	600	163	125	180	157	–	effective inhibition	–
COc1cc(C(=O)c2cc(N)cc(Cl)c2)cc(OC)c1OC	17000	1900	2900	1400	1500	–	–	–
COc1cc(C(=O)c2cc(Cl)ccc2N)cc(OC)c1OC	100	218	162	195	185	–	–	–
COc1ccc(N)cc1C(=O)c1cc(OC)c(OC)c(OC)c1	2900	400	324	306	497	–	–	Weak inhibition
COc1cc(C(=O)c2ccc(OC(C)C)c(N)c2)cc(OC)c1OC	6400	1300	800	900	900	–	–	–
COc1ccc(C(=O)c2cc(OC)c(OC)c(OC)c2)cc1N	300	33	31	32	33	Strong inhibition	–	–
COc1ccc(N)c(C(=O)c2cc(OC)c(OC)c(OC)c2)c1	1000	148	352	127	100	–	–	–
COc1cc(C(=O)c2ccc(Cl)c(N)c2)cc(OC)c1OC	11000	4000	3800	800	4000	–	–	–
COc1cc(C(=O)c2ccc(Cl)cc2N)cc(OC)c1OC	2700	1000	800	710	800	–	–	–
COc1ccc(C(=O)c2cc(OC)c(OC)c(OC)c2)cc1O [PHENSTATIN]	400	560	30	30	170	–	–	–
